Laboratory results: ChEMBL document CHEMBL1132369, “Synthesis of 1-(2-aminophenyl)isoquinolines and the biological activity of their cis-dichloro platinum(II) complexes” (J Med Chem, 1999)

How the values were obtained:
L1210 [1] = assay: Compound was evaluated for inhibition of DNA synthesis during 48 hours with L1210 murine leukemia cells; format: functional, cell-based, Mus musculus
Outline: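 Log-phase L1210 cells, cultured and treated as in the growth assay (5 × 10^4 cells/mL, 48 h total exposure; Pt complexes from DMSO, final 0.5%). At 42 h, 0.5 μCi [6-3H]thymidine was added and incubation continued 6 h. Cells were harvested onto glass-fibre filters, washed twice with water, and counted by liquid scintillation. IC50 is for inhibition of thymidine incorporation.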

L1210 [2] = assay: Compound was evaluated for growth inhibition during 48 hours with L1210 murine leukemia cells; format: functional, cell-based, Mus musculus
Outline: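 L1210 mouse leukemia cells grown in suspension in DMEM with 10% FCS, 2 mM glutamine, streptomycin and penicillin, at 37 °C in 5% CO2. Log-phase cells at 5 × 10^4 cells/mL were exposed to a range of concentrations for 48 h. Pt complexes came from DMSO stocks, pre-held 30 min at 40 °C, final DMSO 0.5%; ligand hydrochlorides were given in water. Cells were counted by haemocytometer, inhibition taken as % of untreated control, and IC50 interpolated from a log-linear plot. At least two independent duplicates were run.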

Row | IC50 (L1210 [1]; Mus musculus, L1210, 48 h) [µM] | IC50 (L1210 [2]; Mus musculus, L1210, 48 h) [µM] | IC50 (L1210 [1]; l1210) [µM] | IC50 (L1210 [2]; l1210) [µM] | Molecule
1 | 90 | 141 |  |  | COc1cc2c(cc1OC)C(c1ccccc1N)NCC2 (stereo not drawn)
2 |  |  | 20 | 9.7 | [1-(2-Aminophenyl)-6,7-dimethoxyisoquinoline]dichloroplatinum (II)
3 | 100 | 97 |  |  | COc1ccc(N)c(C2NCCc3cc(OC)c(OC)cc32)c1 (stereo not drawn)
4 |  |  | 1.4 | 0.95 | [1-(2-Amino-5-methoxyphenyl)-6,7-dimethoxy-1,2,3,4-tetrahydroisoquinoline]dichloroplatinum (II)
